Screening results (PubChem)
Compounds with a hit are over-represented: about 2.6% of the library has one in this group of screens.
Apaf1 inhib – human Apaf-1 inhibition | O14727 | reconstituted apoptosome caspase-3 activity, DEVD-Rh110 fluorescence | inhibition, % at 20 µM | 0.71% of 330,000 active | AID 489030; active = inhibition of at least 40% at 20 µM
Target sequence (O14727 whole entry, looked up): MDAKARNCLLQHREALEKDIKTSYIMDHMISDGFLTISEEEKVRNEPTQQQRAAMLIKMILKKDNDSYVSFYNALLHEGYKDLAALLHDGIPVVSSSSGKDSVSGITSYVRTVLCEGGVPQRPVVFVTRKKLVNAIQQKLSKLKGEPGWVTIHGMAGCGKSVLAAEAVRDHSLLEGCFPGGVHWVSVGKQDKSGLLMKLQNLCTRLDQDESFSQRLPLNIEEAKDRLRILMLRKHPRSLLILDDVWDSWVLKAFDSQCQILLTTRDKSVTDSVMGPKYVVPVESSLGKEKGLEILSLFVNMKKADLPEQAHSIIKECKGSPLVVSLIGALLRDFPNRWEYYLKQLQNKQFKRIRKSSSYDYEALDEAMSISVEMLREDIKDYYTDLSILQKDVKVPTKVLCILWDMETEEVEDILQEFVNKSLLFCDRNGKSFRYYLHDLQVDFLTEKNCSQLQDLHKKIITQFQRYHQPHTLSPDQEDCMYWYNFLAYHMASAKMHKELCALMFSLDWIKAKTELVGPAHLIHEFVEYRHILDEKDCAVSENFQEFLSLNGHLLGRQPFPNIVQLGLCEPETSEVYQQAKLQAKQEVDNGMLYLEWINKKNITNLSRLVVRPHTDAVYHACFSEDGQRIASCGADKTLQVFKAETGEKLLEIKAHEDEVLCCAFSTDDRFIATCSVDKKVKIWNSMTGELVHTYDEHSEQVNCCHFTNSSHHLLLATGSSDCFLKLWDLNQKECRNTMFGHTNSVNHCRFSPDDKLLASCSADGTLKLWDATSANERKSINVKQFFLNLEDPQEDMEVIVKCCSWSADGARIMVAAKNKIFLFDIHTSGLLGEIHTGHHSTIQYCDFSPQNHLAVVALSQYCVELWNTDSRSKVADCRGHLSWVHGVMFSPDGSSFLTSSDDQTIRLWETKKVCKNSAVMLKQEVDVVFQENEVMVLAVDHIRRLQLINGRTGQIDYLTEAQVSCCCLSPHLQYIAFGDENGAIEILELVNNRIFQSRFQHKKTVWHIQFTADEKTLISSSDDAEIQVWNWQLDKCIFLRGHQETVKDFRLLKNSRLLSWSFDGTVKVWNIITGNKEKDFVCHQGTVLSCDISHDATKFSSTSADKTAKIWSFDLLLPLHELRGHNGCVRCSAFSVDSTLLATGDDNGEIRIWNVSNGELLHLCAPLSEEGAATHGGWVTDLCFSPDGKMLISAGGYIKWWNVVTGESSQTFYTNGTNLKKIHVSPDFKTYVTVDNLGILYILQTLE
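Material: reconstituted apoptosome with Apaf-1, cytochrome c, caspase-9, procaspase-3, dATP; medium: pH 7.5 Hepes buffer with CHAPS, BSA, DTT; also added: cytochrome c and DEVD-Rh110 substrate; timing: 30 min plus 50 min, RT; signal: Rh110 fluorescence intensity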
TDP2 inh – TDP2 (human) inhibition, absorbance primary screen | recombinant TDP2, T5PNP hydrolysis, p-nitrophenol absorbance 415 nm | inhibition, % at 12.8 µM | 0.34% of 370,000 active;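 active = inhibition above the mean of all tested compounds plus 3 SD, set per campaign, cut at about 25% in these data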
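Assay system: Recombinant human TDP2 | Quantity: 120 nM TDP2 per well | Incubation: 2 h at 37 °C | Signal: Epi absorbance | Evaluation: Percent inhibition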
GSTO1 counter – blocks human GSTO1 in RBBP9 counter-screen | recombinant GSTO1, activity-based probe fluorescence polarization | 1.1% of 300,000 active | P78417 | inhibition, % at 5.96 µM;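 active = inhibition above the campaign mean inhibition plus 3 SD, cut at about 35% in these data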
PAD4 FP inh – inhibitors of human PAD4; Q9UM07; recombinant PAD4, RCA probe fluorescence polarization; inhibition, % at 6.36 µM; 0.41% of 330,000 active; AID 485272;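 active = percent inhibition above a cutoff equal to the mean of all tested compounds plus 3 SD, cut at about 15% in these data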
PRMT1 inh – PRMT1 (human) inhibition, primary screen; Q99873; recombinant PRMT1, activity-based probe fluorescence polarization; inhibition, % at 2.79 µM; 1.3% of 370,000 active; AID 652257;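 active = inhibition above about 21% made by adding two undisclosed values, limit read from the data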
GSTO1 inh conf – GSTO1 (human) inhibition, confirmation | shares compounds with GSTO1 counter | 54% of 2,400 active | AID 2176 | inhibition, % at 5.96 µM | recombinant GSTO1, probe fluorescence polarization;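 active = inhibition above the primary screen's cutoff, its mean inhibition plus 3 SD, cut at about 35% in these data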;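 note: loss of polarization as inhibitors block binding of rhodamine sulfonate ester activity probe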
GSTO1 ABPP inh – inhibitors of recombinant human GSTO1 | 30% of 130 active | shares compounds with GSTO1 counter | inhibition, % at 1 µM | gel ABPP SE-Rh probe fluorescence;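 active = inhibition of the enzyme GSTO1 above about 75%, limit read from the data; inactive = inhibition below that limit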
Numbers stand for hits; – = inactive; · = not tested or not shown.

SMILES | Apaf1 inhib | TDP2 inh | GSTO1 counter | PAD4 FP inh | PRMT1 inh | GSTO1 inh conf | others
COc1ccc(-c2[nH]ncc2CN2CCN(Cc3cccs3)CC2)cc1F | – | – | 72.4 | – | – | –
O=C(OCc1cn(Cc2cccc(F)c2F)nn1)N1CCOCC1 | · | – | · | · | – | ·
CCOC(=O)c1ccccc1Nc1cn(C(C)=O)c2ccccc12 | – | – | – | – | – | ·
CC(C)=NOc1cc(NC(=O)CCl)cc([N+](=O)[O-])c1 | – | – | 80.0 | – | – | 99.5
Cc1ccc(S(=O)(=O)/N=C2/C=C(C3C(=O)CC(C)(C)CC3=O)C(=O)c3ccccc32)cc1 | – | 51.1 | 61.0 | – | – | –
O=C(O)c1ccccc1C(=O)c1ccc(-c2ccccc2)cc1 | – | – | – | – | – | ·
O=C(O)C1Nc2c(Cl)cc(Cl)cc2C2C=CCC12 (stereo unspecified) | · | · | – | – | · | ·
O=C(O)C1=NN(c2ccccc2)C(=O)C1 | – | – | 48.2 | – | – | –
O=C(CNC(=O)c1cccnc1)N=Nc1c(O)[nH]c2c(Br)cc(Br)cc12 | – | – | 85 | – | – | 41
O=[N+]([O-])c1ccc(-c2ccc(C=Nc3cccc4ccccc34)o2)cc1 | 46 | – | 63 | 24 | 22 | –
CN(C)c1ccc(CC2C(=O)Nc3ccccc32)cc1 (stereo unspecified) | – | – | 48 | – | – | –
Cc1cc(C)cc(OC[C@@H](O)CN2CCC(C(O)(c3ccccc3)c3ccccc3)CC2)c1 | · | – | · | · | – | ·
Oc1ccc(/C=N/Nc2ccc(Cl)nn2)cc1O | – | – | 60 | – | – | –
Cc1cc([N+](=O)[O-])cc2c1NC(=O)C2(O)N1CCOCC1 (stereo unspecified) | – | – | 38 | – | – | –
CC(C)(C)c1nnc(N/N=C/c2cc(Br)ccc2O)n(N)c1=O | · | – | – | – | – | ·
O=C(O)c1cccc(N2C(=O)c3cc([N+](=O)[O-])cc4cc([N+](=O)[O-])cc(c34)C2=O)c1 | – | – | 70.6 | 41.7 | – | 40.4
CCOC(=O)NC1(Nc2cccc(Cl)c2)Oc2ccccc2O1 | · | – | 56.0 | – | – | –
Oc1c(C=NCc2ccc(F)cc2)[nH]c2ccc(Br)c(Cl)c12 | – | – | 48 | – | – | –
O=C1C(=O)N(CCS(=O)(=O)c2ccccc2)c2ccc(Cl)cc21 | – | – | 43 | – | – | –
CCc1cc[n+](-c2nc3ccccc3nc2C(=C=[N-])C#N)cc1 | – | – | 63 | – | – | –
CCCNc1nc2ccccc2c(=O)[nH]1 | – | – | – | – | – | ·
Cc1ccc(C2=NN(C(=O)CCl)C(c3cccs3)C2)o1 (stereo unspecified) | – | – | 99.2 | – | – | 96.3
CC(=O)c1cc(-c2ccc(Oc3ccccc3)cc2)c(=O)n2c1CCC2 | · | – | · | · | – | ·
O=C(NN1C(=O)c2ccccc2NC1c1ccc([N+](=O)[O-])o1)c1ccc(Br)cc1 (stereo unspecified) | – | – | 39 | – | – | –
CC(=O)NNC(=S)Nc1cc(S(=O)(=O)N(C)C)ccc1C | – | – | – | – | – | ·
SMILES | Apaf1 inhib | TDP2 inh | GSTO1 counter | PAD4 FP inh | PRMT1 inh | GSTO1 inh conf | others
C/C(CCc1ccccc1)=N\NC(=S)NCCc1ccccc1 | – | – | – | – | – | ·
O=[N+]([O-])c1ccc(O)c2ncccc12 | – | – | 45 | – | – | –
COc1ccc(CN2C(=O)CN(S(C)(=O)=O)CC2(C)C(=O)NC(C)C)cc1 (stereo unspecified) | · | – | · | · | – | ·
CC(Sc1nnc(-c2ccco2)n1C)C(=O)Nc1ccc(N2CCOCC2)cc1 (stereo unspecified) | – | – | · | · | – | ·
COc1ccc2c(c1)c1nc3n(c(=O)c1n2CC(=O)Nc1cc(C)[nH]n1)CCS3 | – | – | 92 | – | – | –
CCOc1ccc(C2C(C(=O)/C=C/c3ccco3)=C(O)C(=O)N2CCN2CCOCC2)cc1OC (stereo unspecified) | – | – | 38 | – | – | –
Cc1ccc(S(=O)(=O)NCC(=O)N2CCN(c3ccccn3)CC2)s1 | · | – | · | · | – | ·
Cc1ccc2oc(=O)c(/C=C(\O)c3cccs3)nc2c1 | – | – | 40 | – | – | –
COC(=O)[C@]12C[C@H](CC(=O)NCc3ccc(C)o3)C(=O)N(Cc3cccc4ccccc34)C1=C[C@H](C1CCCC1)O[C@@H]2C | · | – | · | · | – | ·
Cc1ccc(-c2csc3ncn(CC#N)c(=O)c23)cc1C | – | – | 39 | – | – | –
CCOC(=O)C(Cc1ccccc1)P(=O)(OCC)OCC (stereo unspecified) | · | – | · | · | – | ·
Cc1ccc(CN=Cc2[nH]c3ccc(Br)c(Cl)c3c2O)cc1 | – | – | 52 | – | – | –
O=C(NCCCN1CCOCC1)c1ccc(/C=C2\Oc3ccccc3N(Cc3ccccc3F)C2=O)cc1 | – | – | – | – | – | ·
CC(=O)c1cccc(NC(=O)CN(C)S(=O)(=O)c2ccc3c(c2)CC(C)N3C(C)=O)c1 (stereo unspecified) | – | – | – | – | – | ·
CN=C1S/C(=C/c2cc(C)n(-c3cc(C)ccc3OC)c2C)C(=O)N1C | · | – | · | · | – | ·
COCC(C)NC(=O)c1cc(-c2ccc(OC)c(OC)c2)on1 (stereo unspecified) | – | · | 52.6 | – | · | –
O=C(NCc1ccco1)Nc1ccc(Br)cc1 | – | – | – | – | – | ·
CC(=O)N1N=C(c2ccco2)CC1c1cccs1 (stereo unspecified) | – | – | – | – | – | ·
CC(=O)Nc1nc(-c2cccs2)cs1 | – | – | – | – | – | ·
Cc1cc(C)c(NC(=O)/C(=C/c2ccco2)c2ccccc2)c(C)c1 | – | – | – | – | – | ·
CC(CCc1ccccc1)NC(=O)COC(=O)c1cc(NS(=O)(=O)c2ccc(Cl)c([N+](=O)[O-])c2)ccc1O (stereo unspecified) | – | – | 43 | – | – | 49
CCC(C(=O)OCC(=O)Nc1ccc(Cl)c(S(=O)(=O)N(C)C)c1)c1ccccc1 (stereo unspecified) | – | – | 65.3 | – | – | –
C/C(=N\NC(=O)c1cccc(N/N=C(\C)c2cc(O)ccc2O)c1)c1cc(O)ccc1O | – | – | – | – | – | ·
COC(=O)[C@]12C[C@H](CC(=O)NCc3ccccc3)C(=O)N(Cc3ccc4c(c3)OCO4)C1=C[C@H](C(C)C)O[C@@H]2C1CC1 | · | – | · | · | – | ·
NCCCCCc1cn([C@@H](CCC(=O)O)C(=O)NCCCCCCCCCCC(=O)N2CCNCC2)nn1 | – | – | – | – | – | ·
Brc1ccc(C2Nc3cccc4cccc(c34)N2)o1 | – | · | 54 | – | · | –
O=C(NC1(C(F)(F)F)Oc2ccccc2O1)N1CCCC1 | – | – | 48 | – | – | –
O=C(NC(=S)NCc1ccco1)c1ccccc1[N+](=O)[O-] | – | – | – | – | – | ·
Cc1ccccc1NC(=O)CCS(=O)(=O)c1ccccc1 | · | – | · | · | – | ·
CN1CCc2cccc3c2C1Cc1ccc(O)c(O)c1-3 (stereo unspecified) | 49.6 | – | 93.1 | – | 47.4 | –
